Experimental data taken from ChEMBL document CHEMBL2429762, “Structure-activity relationship study of indole-2-carboxamides identifies a potent allosteric modulator for the cannabinoid receptor 1 (CB1)” (J Med Chem, 2013).
One block for each compound: values may come before it. The source made the active and inactive calls. No cut-off for these calls is given here.

What was measured:
[1] = target: Cannabinoid receptor 1 (Homo sapiens) (UniProt P21554); assay: Positive allosteric modulation of CB1 receptor (unknown origin) expressed in HEK293 cell membranes assessed as stimulation of [3H]CP55,940 binding after 60 mins by liquid scintillation counting analysis
Outline: (§1)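 Nonspecific binding was taken with 1 μM unlabeled CP55,940. Samples were filtered on GF/C and counted by scintillation. Runs were in duplicate, ≥3 experiments. α and KB came from nonlinear regression to the allosteric ternary complex model, with [A] and KA fixed.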

[2] = target: Cannabinoid receptor 1 (Homo sapiens) (UniProt P21554); assay: Antagonist activity CB1 receptor (unknown origin) expressed in HEK293 cell membranes assessed as inhibition of CP55,940-induced [35S]GTPgammaS binding at 3.2 uM after 60 mins by liquid scintillation counting analysis relative to control; format: functional
Outline: (§2)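 Wild-type CB1 HEK293 membranes (7.5 μg) were incubated 60 min at 30 °C in 50 mM Tris-HCl pH 7.4, 3 mM MgCl2, 0.2 mM EGTA, 100 mM NaCl, 0.1% BSA, 10 μM GDP and 0.1 nM [35S]GTPγS. CP55,940 was given at ≥9 concentrations (100 pM–100 μM), with or without modulator. Nonspecific binding was taken with 10 μM GTPγS. Samples were filtered and counted by scintillation. Runs were in duplicate, ≥3 experiments.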

[3] = target: Cannabinoid receptor 1 (Homo sapiens) (UniProt P21554); assay: Antagonist activity CB1 receptor (unknown origin) expressed in HEK293 cell membranes assessed as inhibition of CP55,940-induced [35S]GTPgammaS binding after 60 mins by liquid scintillation counting analysis; format: functional; outline: as §2
[4] = target: Cannabinoid receptor 1 (Homo sapiens) (UniProt P21554); assay: Antagonist activity CB1 receptor (unknown origin) expressed in HEK293 cell membranes assessed as inhibition of CP55,940-induced [35S]GTPgammaS binding at 10 uM after 60 mins by liquid scintillation counting analysis relative to control; format: functional; outline: as §2
[5] = target: Cannabinoid receptor 1 (Homo sapiens) (UniProt P21554); assay: Allosteric modulation of CB1 receptor (unknown origin) expressed in HEK293 cell membranes assessed as stimulation of [3H]CP55,940 binding up to 32 uM after 60 mins by liquid scintillation counting analysis; outline: as §1
[6] = target: Cannabinoid receptor 1 (Homo sapiens) (UniProt P21554); assay: Antagonist activity CB1 receptor (unknown origin) expressed in HEK293 cell membranes assessed as inhibition of [35S]GTPgammaS binding after 60 mins by liquid scintillation counting analysis; format: functional
Outline: (§3)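 Basal [35S]GTPγS binding was measured with no orthosteric agonist on wild-type CB1 HEK293 membranes (7.5 μg), 60 min at 30 °C. Buffer was Tris pH 7.4 with MgCl2, EGTA, NaCl and BSA, plus 5 μM GDP and 0.1 nM [35S]GTPγS, and modulator added. Nonspecific binding was taken with 10 μM GTPγS. Mock-transfected membranes gave the non-CB1 binding. Samples were filtered and counted by scintillation. Runs were in duplicate, ≥3 experiments; one-way ANOVA with Bonferroni test was applied.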

[7] = target: Cannabinoid receptor 1 (Homo sapiens) (UniProt P21554); assay: Antagonist activity CB1 receptor (unknown origin) expressed in HEK293 cell membranes assessed as inhibition of CP55,940-induced [35S]GTPgammaS binding at 0.1 uM after 60 mins by liquid scintillation counting analysis (reference value: […] +/- […] fmol/mg); format: functional
[8] = target: Cannabinoid receptor 1 (Homo sapiens) (UniProt P21554); assay: Antagonist activity CB1 receptor (unknown origin) expressed in HEK293 cell membranes assessed as inhibition of [35S]GTPgammaS binding at 10 uM after 60 mins by liquid scintillation counting analysis; format: functional; outline: as §3
[9] = target: Cannabinoid receptor 1 (Homo sapiens) (UniProt P21554); assay: Antagonist activity CB1 receptor (unknown origin) expressed in HEK293 cell membranes assessed as inhibition of CP55,940-induced [35S]GTPgammaS binding at 1 uM after 60 mins by liquid scintillation counting analysis relative to control; format: functional; outline: as §2

Cannabinoid receptor 1 (Homo sapiens), sequence (P21554 whole entry): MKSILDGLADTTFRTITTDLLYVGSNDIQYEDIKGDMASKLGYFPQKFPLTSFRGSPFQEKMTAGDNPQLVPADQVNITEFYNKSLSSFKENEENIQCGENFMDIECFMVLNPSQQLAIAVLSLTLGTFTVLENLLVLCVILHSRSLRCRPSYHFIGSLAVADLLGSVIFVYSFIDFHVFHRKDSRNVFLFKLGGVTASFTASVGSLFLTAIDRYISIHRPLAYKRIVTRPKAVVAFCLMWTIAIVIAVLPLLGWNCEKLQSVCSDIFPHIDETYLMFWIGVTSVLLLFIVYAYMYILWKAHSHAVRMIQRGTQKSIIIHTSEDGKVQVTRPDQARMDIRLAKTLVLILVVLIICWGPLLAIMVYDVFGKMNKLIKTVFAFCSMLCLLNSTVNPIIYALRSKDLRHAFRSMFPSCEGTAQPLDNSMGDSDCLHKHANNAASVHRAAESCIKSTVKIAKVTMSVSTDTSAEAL

Compound: CCc1c(C(=O)NCCc2ccc(N3CCCCC3)cc2)[nH]c2ccc(Cl)cc12
Kb [1]: 217 nM

Compound: CCCCCc1c(C(=O)NC(CO)Cc2ccc(N(C)C)cc2)[nH]c2ccc(Cl)cc12 (stereo not given)
Kb [1]: 1020 nM

Compound: CCc1c(C(=O)NCCc2ccc(N(C)C)cc2)oc2ccc(Cl)cc12
Kb [1]: 627 nM

Compound: CCCCCCCCCc1c(C(=O)NCCc2ccc(N3CCCCC3)cc2)[nH]c2ccc(Cl)cc12
Kb [1]: 260 nM
Emax [2]: 61.4 fmol/mg
inhibition [3]: Dose-dependent effect
inhibition [4]: Active

Compound: CCCCCCCc1c(C(=O)NCCc2ccc(N3CCCCC3)cc2)[nH]c2ccc(Cl)cc12
Kb [1]: 651 nM

Compound: CCCCCc1c(C(=O)NCc2ccc(N3CCCCC3)cc2)[nH]c2ccc(Cl)cc12
Activity [5]: inactive

Compound: CCCCCc1c(C(=O)NCCc2ccc(N(C)C)cc2)[nH]c2ccc(Cl)cc12
inhibition [6]: Dose-dependent effect
Kb [1]: 167 nM
Emax [7]: 53.4 fmol/mg
inhibition [3]: Dose-dependent effect
inhibition [8]: Active
Emax [9]: 36 fmol/mg

Compound: CN(C)c1ccc(CCNC(=O)c2cc3cc(Cl)ccc3o2)cc1
Activity [5]: inactive

Compound: CCCCCc1c(C(=O)NCCc2ccc(Oc3ccccc3)cc2)[nH]c2ccc(Cl)cc12
Kb [1]: 2340 nM

Continued, values first:

Kb [1]: 2590 nM
Emax [2]: 59.5 fmol/mg
inhibition [3]: Dose-dependent effect
inhibition [4]: Active
Compound: CCc1c(C(=O)NCCc2ccc(N3CCCCC3)cc2)oc2ccc(Cl)cc12

Kb [1]: 207 nM
Compound: CCc1c(C(=O)NCCc2ccc(N(C)C)cc2)[nH]c2ccc(Cl)cc12

Kb [1]: 2410 nM
Compound: O=C(NCCc1ccc(N2CCCCC2)cc1)c1[nH]c2ccc(Cl)cc2c1CC1CCCCC1

Kb [1]: 508 nM
Emax [2]: 58.2 fmol/mg
inhibition [3]: Dose-dependent effect
inhibition [4]: Active
Compound: CCCCCc1c(C(=O)NCCc2ccc(N3CCOCC3)cc2)[nH]c2ccc(Cl)cc12

Activity [5]: inactive
Compound: O=C(NCCc1ccc(N2CCCCC2)cc1)c1cc2cc(Cl)ccc2o1

Activity [5]: inactive
Compound: O=C(NCCc1ccc(N2CCCCC2)cc1)c1[nH]c2ccc(Cl)cc2c1-c1ccccc1

Kb [1]: 1070 nM
Compound: O=C(NCCc1ccc(N2CCCCC2)cc1)c1[nH]c2ccc(Cl)cc2c1Cc1ccccc1
